≈ marks a conversion by molar mass, not a printed value.
Legend:
[1] = Toxicity against brine shrimp; assay type: organism-based; settings: artemia, in vivo; read-out: LD50 (the source's name)
How it was run: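 Brine shrimp lethality follows a literature procedure, with DMSO as the negative control and colchicine as the positive control. Lethality is expressed as LD50 in μM.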

[2] = test system: Escherichia coli; test: Antimicrobial activity against Escherichia coli by broth microdilution method; assay type: functional
How it was run: (§1)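 Broth microdilution run per a cited literature method, with chloromycetin as the positive control. The read-out is the MIC in μg/mL.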

[3] = test system: Micrococcus luteus; test: Antimicrobial activity against Micrococcus luteus by broth microdilution method; assay type: functional; how it was run: as §1

Row | MIC [2] [µg/mL] | MIC [3] [µg/mL] | SMILES | LC50 [1] [µM]
1 | – | – | C=C(C)/C=C/c1ccc2c(c1OC)C(=O)OCc1cc(C)cc(O)c1O2 | 136
2 | 16 (≈ 40 µM) | 64 (≈ 160 µM) | CC(=O)OCc1cc(C)cc(O)c1Oc1ccc(CC=C(C)C)c(O)c1C(=O)O | –
3 | – | – | COc1cc2c(c(OC)c1OC)-c1ccc(OC)c(=O)cc1[C@@H](NC(C)=O)CC2 [COLCHICINE] | 71.1
4 | 32 (≈ 79.1 µM) | 256 (≈ 633 µM) | COc1c(C(CC(C)C)OC)ccc(Oc2c(O)cc(C)cc2CO)c1C(=O)O (stereo unspecified) | –
5 | – | – | COc1c([C@@H](O)CC(C)C)ccc2c1C(=O)OCc1cc(C)cc(O)c1O2 [PENICILLIDE] | 158
6 | – | – | COc1c(/C=C/C(C)(C)OC)ccc2c1C(=O)OCc1cc(C)cc(O)c1O2 | 72.6
7 | – | – | COC(=O)[C@]12C(=O)[C@H](C)O[C@@H]3OC(=O)[C@](C)(C[C@H]4[C@]5(CO5)C5=CC(=O)OC(C)(C)C5=CC[C@@]41C)[C@@H]32 [BERKELEYACETAL B] | 160

Row | SMILES | MIC [2] [µg/mL] | MIC [3] [µg/mL] | LC50 [1] [µM]
8 | O=C(N[C@H](CO)[C@H](O)c1ccc([N+](=O)[O-])cc1)C(Cl)Cl [CHLORAMPHENICOL] | 4 (≈ 12.4 µM) | 4 (≈ 12.4 µM) | –

From ChEMBL document CHEMBL2163193, “Meroterpenoid and diphenyl ether derivatives from Penicillium sp. MA-37, a fungus isolated from marine mangrove rhizospheric soil” (J Nat Prod, 2012)
